Measurements taken from EPA's CvTdb concentration-time database.

How the values were obtained:
[1] = tested on: Rat; assay: concentration in liver after dosing; settings: dosed: Potassium Perfluorobutane Sulfonate, 20 mg/kg, oral
[2] = tested on: Rat; assay: concentration in liver after dosing; settings: 6 h; dosed: Potassium Perfluorobutane Sulfonate; 20 mg/kg; oral; Male; Harlan Sprague Dawley
[3] = tested on: Rat; assay: concentration in liver after dosing; settings: 3 h; dosed: Potassium Perfluorobutane Sulfonate; 20 mg/kg; oral; Male; Harlan Sprague Dawley
[4] = tested on: Rat; assay: concentration in brain after dosing; settings: 0.5 h; dosed: Potassium Perfluorobutane Sulfonate; 20 mg/kg; oral; Female; Harlan Sprague Dawley
[5] = tested on: Rat; assay: concentration in brain after dosing; settings: dosed: Potassium Perfluorobutane Sulfonate, 20 mg/kg, oral
[6] = tested on: Rat; assay: concentration in plasma after dosing; settings: dosed: Potassium Perfluorobutane Sulfonate
[7] = tested on: Rat; assay: concentration in kidney after dosing; settings: 0.5 h; dosed: Potassium Perfluorobutane Sulfonate; 20 mg/kg; oral; Male; Harlan Sprague Dawley
[8] = tested on: Rat; assay: concentration in kidney after dosing; settings: dosed: Potassium Perfluorobutane Sulfonate, 20 mg/kg, oral
[9] = tested on: rat; assay: amount in urine after dosing (umol)
[10] = tested on: human; assay: concentration in expired air after dosing; settings: dosed: methyl tert-butyl ether, 15 mg, oral, male
In short: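 A PubMed search, classifier screening and manual review identified published in vivo toxicokinetic studies, which together with two structured collections supplied concentration-versus-time and amount-versus-time points. Points were mostly digitised from plot screenshots with WebPlotDigitizer, otherwise copied from tables. Dose, route, subject details and medium were hand-curated from each paper, and sampling and analytical methods are those of the sources, often unreported.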

[11] = 0.5 h, Female, Harlan Sprague Dawley
[12] = 0.5 h, Male, Harlan Sprague Dawley
[13] = 0.5 h, Male, Harlan Sprague Dawley - this seems too small
[14] = 1 h, Female, Harlan Sprague Dawley
[15] = 1 h, Male, Harlan Sprague Dawley
[16] = 3 h, Female, Harlan Sprague Dawley
[17] = 3 h, Male, Harlan Sprague Dawley
[18] = 6 h, Female, Harlan Sprague Dawley
[19] = 6 h, Male, Harlan Sprague Dawley
[20] = 12 h, Male, Harlan Sprague Dawley

Work on `O=S(=O)([O-])C(F)(F)C(F)(F)C(F)(F)C(F)(F)F.[K+]` [Potassium Perfluorobutane Sulfonate] yielded a concentration in liver [1, 11] of 29500 ng/g, a concentration in liver [1, 12] of 61000 ng/g and a concentration in liver [1, 13] of 95200 ng/g. The concentration in liver [1, 14] was 42000 ng/g, the concentration in liver [1, 15] was 75600 ng/g and the concentration in liver [1, 16] was 5790 ng/g. It also gave a concentration in liver [1, 17] of 87000 ng/g, a concentration in liver [1, 18] of 910 ng/g and a concentration in liver [1, 19] of 51600 ng/g. It also gave a concentration in liver [1, 20] of 7420 ng/g, a concentration in liver [2] of 43800 ng/g and a concentration in liver [3] of 64100 ng/g. For the same molecule, the concentration in brain [4] was 518 ng/g, the concentration in brain [5, 11] was 538 ng/g and the concentration in brain [5, 12] was 590 ng/g. For the same molecule, the concentration in brain [5, 13] was 725 ng/g, the concentration in brain [5, 15] was 1120 ng/g and the concentration in brain [5, 17] was 769 ng/g. It also gave a concentration in brain [5, 19] of 562 ng/g, a concentration in plasma ([6]; 5 min, 4 mg/kg, iv, Male, F344) of 33300 ng/mL and a concentration in plasma ([6]; 5 min, 4 mg/kg, oral, Male, Harlan Sprague Dawley) of 537 ng/mL. It also gave a concentration in plasma ([6]; 5 min, 20 mg/kg, oral, Male, Harlan Sprague Dawley) of 653 ng/mL, a concentration in plasma ([6]; 0.25 h, 4 mg/kg, iv, Male, F344) of 28000 ng/mL and a concentration in plasma ([6]; 0.25 h, 4 mg/kg, oral, Male, Harlan Sprague Dawley) of 4690 ng/mL. For the same molecule, the concentration in plasma ([6]; 0.25 h, 20 mg/kg, oral, Male, Harlan Sprague Dawley) was 28700 ng/mL, the concentration in plasma ([6]; 0.5 h, 4 mg/kg, iv, Female, Harlan Sprague-Dawley) was 11100 ng/mL and the concentration in plasma ([6]; 0.5 h, 4 mg/kg, iv, Male, F344) was 23800 ng/mL. It also gave a concentration in plasma ([6]; 0.5 h, 4 mg/kg, oral, Male, Harlan Sprague Dawley) of 9170 ng/mL, a concentration in plasma ([6]; 0.75 h, 4 mg/kg, iv, Female, Harlan Sprague-Dawley) of 7790 ng/mL and a concentration in plasma ([6]; 0.75 h, 4 mg/kg, iv, Male, F344) of 23800 ng/mL. It also gave a concentration in plasma ([6]; 0.75 h, 4 mg/kg, oral, Male, Harlan Sprague Dawley) of 9060 ng/mL, a concentration in plasma ([6]; 0.75 h, 20 mg/kg, oral, Male, Harlan Sprague Dawley) of 49600 ng/mL and a concentration in plasma ([6]; 1 h, 4 mg/kg, iv, Female, Harlan Sprague-Dawley) of 4090 ng/mL. The concentration in plasma ([6]; 1 h, 4 mg/kg, iv, Male, F344) was 22000 ng/mL, the concentration in plasma ([6]; 1 h, 4 mg/kg, oral, Male, Harlan Sprague Dawley) was 12900 ng/mL and the concentration in plasma ([6]; 1.5 h, 4 mg/kg, iv, Male, F344) was 18500 ng/mL. The concentration in plasma ([6]; 1.5 h, 4 mg/kg, oral, Male, Harlan Sprague Dawley) was 12100 ng/mL, the concentration in plasma ([6]; 1.5 h, 20 mg/kg, oral, Male, Harlan Sprague Dawley) was 63600 ng/mL and the concentration in plasma ([6]; 3 h, 4 mg/kg, iv, Male, F344) was 10500 ng/mL. It also gave a concentration in plasma ([6]; 3 h, 4 mg/kg, oral, Male, Harlan Sprague Dawley) of 15300 ng/mL, a concentration in plasma ([6]; 6 h, 4 mg/kg, iv, Male, F344) of 6690 ng/mL and a concentration in plasma ([6]; 6 h, 4 mg/kg, oral, Male, Harlan Sprague Dawley) of 12500 ng/mL. The concentration in plasma ([6]; 9 h, 4 mg/kg, oral, Male, Harlan Sprague Dawley) was 8100 ng/mL, the concentration in plasma ([6]; 9 h, 20 mg/kg, oral, Male, Harlan Sprague Dawley) was 15100 ng/mL and the concentration in plasma ([6]; 12 h, 4 mg/kg, iv, Male, F344) was 1600 ng/mL. For the same molecule, the concentration in plasma ([6]; 12 h, 4 mg/kg, oral, Male, Harlan Sprague Dawley) was 9160 ng/mL, the concentration in plasma ([6]; 24 h, 4 mg/kg, iv, Male, F344) was 232 ng/mL and the concentration in plasma ([6]; 24 h, 4 mg/kg, oral, Male, Harlan Sprague Dawley) was 47.1 ng/mL. The concentration in plasma ([6]; 24 h, 20 mg/kg, oral, Male, Harlan Sprague Dawley) was 364 ng/mL, the concentration in plasma ([6]; 48 h, 20 mg/kg, oral, Male, Harlan Sprague Dawley) was 42.6 ng/mL and the concentration in kidney [7] was 9690 ng/g. The concentration in kidney [8, 11] was 30100 ng/g, the concentration in kidney [8, 12] was 19000 ng/g and the concentration in kidney [8, 13] was 19900 ng/g. It also gave a concentration in kidney [8, 14] of 17600 ng/g, a concentration in kidney [8, 15] of 14900 ng/g and a concentration in kidney [8, 16] of 10900 ng/g. It also gave a concentration in kidney [8, 17] of 19700 ng/g, a concentration in kidney [8, 18] of 1290 ng/g and a concentration in kidney [8, 19] of 15200 ng/g. The concentration in kidney [8, 20] was 1960 ng/g.
For `CO` [methanol], the amount in urine ([9]; 0.9577 h, dosed: methanol, 100 mg/kg, iv, male, CDF(F344)/CrlBR) was 2.05, the amount in urine ([9]; 2.957 h, dosed: methanol, 100 mg/kg, iv, male, CDF(F344)/CrlBR) was 4.06 and the amount in urine ([9]; 5.924 h, dosed: methanol, 100 mg/kg, iv, male, CDF(F344)/CrlBR) was 5.16. For the same molecule, the amount in urine ([9]; 9.972 h, dosed: methanol, 100 mg/kg, iv, male, CDF(F344)/CrlBR) was 5.6, the amount in urine ([9]; 11.92 h, dosed: methanol, 100 mg/kg, iv, male, CDF(F344)/CrlBR) was 5.58 and the amount in urine ([9]; 14.94 h, dosed: methanol, 100 mg/kg, iv, male, CDF(F344)/CrlBR) was 5.56.
Molecule `CC(C)(C)O` [tert-butyl alcohol] has an amount in urine ([9]; 5.904 h, dosed: methyl tert-butyl ether, 38.7 ppm, inhalation, duration: 4 hr, F344 (Harlan Winkelmann)) of 0.773, an amount in urine ([9]; 5.97 h, dosed: ethyl tert-butyl ether, 40.6 ppm, inhalation, duration: 4 hr, F344 (Harlan Winkelmann)) of 0.601 and an amount in urine ([9]; 11.88 h, dosed: methyl tert-butyl ether, 38.7 ppm, inhalation, duration: 4 hr, F344 (Harlan Winkelmann)) of 0.347. The amount in urine ([9]; 11.92 h, dosed: ethyl tert-butyl ether, 40.6 ppm, inhalation, duration: 4 hr, F344 (Harlan Winkelmann)) was 0.254, the amount in urine ([9]; 11.96 h, dosed: methyl tert-butyl ether, 4.5 ppm, inhalation, duration: 4 hr, F344 (Harlan Winkelmann)) was 0.24 and the amount in urine ([9]; 17.95 h, dosed: methyl tert-butyl ether, 4.5 ppm, inhalation, duration: 4 hr, F344 (Harlan Winkelmann)) was 0.076. For the same molecule, the amount in urine ([9]; 17.97 h, dosed: methyl tert-butyl ether, 38.7 ppm, inhalation, duration: 4 hr, F344 (Harlan Winkelmann)) was 0.126, the amount in urine ([9]; 17.99 h, dosed: ethyl tert-butyl ether, 40.6 ppm, inhalation, duration: 4 hr, F344 (Harlan Winkelmann)) was 0.187 and the amount in urine ([9]; 23.91 h, dosed: methyl tert-butyl ether, 4.5 ppm, inhalation, duration: 4 hr, F344 (Harlan Winkelmann)) was 0.0671. The amount in urine ([9]; 23.93 h, dosed: methyl tert-butyl ether, 38.7 ppm, inhalation, duration: 4 hr, F344 (Harlan Winkelmann)) was 0.0789, the amount in urine ([9]; 23.94 h, dosed: ethyl tert-butyl ether, 40.6 ppm, inhalation, duration: 4 hr, F344 (Harlan Winkelmann)) was 0.0668 and the amount in urine ([9]; 29.91 h, dosed: methyl tert-butyl ether, 38.7 ppm, inhalation, duration: 4 hr, F344 (Harlan Winkelmann)) was 0.0315. For the same molecule, the amount in urine ([9]; 29.93 h, dosed: ethyl tert-butyl ether, 40.6 ppm, inhalation, duration: 4 hr, F344 (Harlan Winkelmann)) was 0.0668, the amount in urine ([9]; 29.96 h, dosed: methyl tert-butyl ether, 4.5 ppm, inhalation, duration: 4 hr, F344 (Harlan Winkelmann)) was 0.083 and the “concentration in expired air” value ([10]; 0.163 h) was 1.334 nM. For the same molecule, the “concentration in expired air” value ([10]; 0.3286 h) was 2.062 nM, the “concentration in expired air” value ([10]; 0.5019 h) was 2.062 nM and the “concentration in expired air” value ([10]; 0.6649 h) was 2.197 nM. The “concentration in expired air” value ([10]; 0.8305 h) was 1.982 nM, the “concentration in expired air” value ([10]; 0.9909 h) was 1.774 nM and the “concentration in expired air” value ([10]; 1.501 h) was 1.665 nM. The “concentration in expired air” value ([10]; 1.995 h) was 1.562 nM, the “concentration in expired air” value ([10]; 2.994 h) was 1.49 nM and the “concentration in expired air” value ([10]; 3.99 h) was 1.323 nM. The “concentration in expired air” value ([10]; 4.991 h) was 1.366 nM and the “concentration in expired air” value ([10]; 5.99 h) was 1.242 nM.
